pIC50: −log10 of the molar value. Active and inactive are the calls of the source. The calls are words filed in the database; no cut-off is given here.
How the values were obtained:
MDCK [1] = experiment: Cytotoxicity against MDCK cells assessed as reduction in cell viability at 100 uM after 40 hrs by CellTiter-Glo assay; format: cell-based, Canis lupus familiaris; settings: dog
Procedure, shortened: (§1)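 Preliminary cytotoxicity screen in MDCK cells at 10 μM and 100 μM. Cells seeded overnight in DMEM with 10% FBS at 37 °C, 5% CO2, then exposed to compound for 40 h. CellTiter-Glo read-out, viability expressed as % of untreated control after background correction. Paclitaxel served as positive control.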

MDCK [2] = experiment: Cytotoxicity against MDCK cells assessed as reduction in cell viability at 10 uM after 40 hrs by CellTiter-Glo assay; format: cell-based, Canis lupus familiaris; settings: dog; procedure, shortened: as §1
[3] = target: Hemagglutinin (Influenza A virus) (UniProt B4URE7); experiment: Inhibition of Influenza A virus (A/WSN/33(H1N1)) HA-mediated haemagglutination in chicken RBC at 1.5 to 40 uM after 30 mins; format: cell-based; settings: Influenza A virus (A/WSN/1933(H1N1))
Sequence of Hemagglutinin (Influenza A virus) (B4URE7 as listed by the source): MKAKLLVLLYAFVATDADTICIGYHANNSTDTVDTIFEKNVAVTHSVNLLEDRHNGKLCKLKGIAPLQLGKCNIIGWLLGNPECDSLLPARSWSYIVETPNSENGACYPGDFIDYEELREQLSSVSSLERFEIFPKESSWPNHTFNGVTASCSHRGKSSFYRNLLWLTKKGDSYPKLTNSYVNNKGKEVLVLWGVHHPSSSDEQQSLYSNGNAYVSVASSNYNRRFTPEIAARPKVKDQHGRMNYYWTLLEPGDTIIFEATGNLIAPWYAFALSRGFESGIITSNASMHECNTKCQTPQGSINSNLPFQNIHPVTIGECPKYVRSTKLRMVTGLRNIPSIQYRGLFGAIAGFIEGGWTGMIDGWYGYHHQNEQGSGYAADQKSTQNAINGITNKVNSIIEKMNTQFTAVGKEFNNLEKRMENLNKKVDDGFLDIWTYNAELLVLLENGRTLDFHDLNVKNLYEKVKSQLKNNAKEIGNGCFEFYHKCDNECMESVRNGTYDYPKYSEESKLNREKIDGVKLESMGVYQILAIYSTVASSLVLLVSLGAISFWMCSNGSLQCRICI
Procedure, shortened: (§2)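 Hemagglutination assay. Freshly prepared 1% v/v chicken RBCs in saline were then added. After 30 min at room temperature, RBC aggregation was scored visually. Anti-HA antibody was the reference.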

[4] = Selectivity index, ratio of CC50 for MDCK cells to IC50 for Influenza A virus (A/WSN/33(H1N1)) infected in MDCK cells; format: toxicity, cell-based; settings: dog, read-out: Ratio CC50/IC50
Procedure, shortened: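 SI = CC50/IC50. CC50 comes from the 40 h CellTiter-Glo viability assay in uninfected MDCK cells. IC50 comes from the 40 h CellTiter-Glo CPE-reduction assay with A/WSN/33 at MOI 0.1.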

Influenza A virus [5] = experiment: Antiviral activity against Influenza A virus (A/WSN/33(H1N1)) infected in MDCK cells assessed as reduction in virus-induced cytopathic effect after 40 hrs by CellTiter-Glo assay; format: functional, organism-based; settings: A/WSN/1933(H1N1)
Procedure, shortened: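 MDCK cells grown overnight in DMEM with 10% FBS at 37 °C, 5% CO2. Medium replaced with compound plus A/WSN/33 virus (MOI 0.1) in DMEM with 1% FBS, 2 μg/mL TPCK-trypsin and 1% DMSO final. After 40 h, CellTiter-Glo luminescence read as CPE. IC50 is the mean of ≥3 independent determinations with standard deviations.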

[6] = Cytotoxicity against MDCK cells assessed as reduction in cell viability after 40 hrs by CellTiter-Glo assay; format: cell-based, Canis lupus familiaris; settings: dog
Procedure, shortened: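 MDCK cells seeded in DMEM with 10% FBS and cultured overnight at 37 °C, 5% CO2. Compounds added and incubated 40 h, then CellTiter-Glo viability measured. Viability % = background-corrected signal of treated well divided by control well, ×100. CC50 is the concentration giving 50% cell death.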

Erythrocyte = experiment: Induction of haemagglutination in chicken RBC at 1.5 to 40 uM after 30 mins; format: cell-based, Gallus gallus; settings: 0.5 h; procedure, shortened: as §2
MDCK [7] = experiment: Cytotoxicity against MDCK cells assessed as morphological changes up to 100 uM after 40 hrs by microscopic method; format: cell-based, Canis lupus familiaris; settings: dog
Procedure, shortened: (§3)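 MDCK cultures were set up as in the CPE assay: compound with or without A/WSN/33 infection (MOI 0.1), DMEM with 1% FBS and TPCK-trypsin. At 40 h post-infection, wells carrying compound up to 100 μM were inspected microscopically. Scored features were cell aggregation and detachment from the dish.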

Influenza A virus [8] = experiment: Antiviral activity against Influenza A virus (A/WSN/33(H1N1)) infected in MDCK cells assessed as reduction in virus-induced cytopathic effect up to 100 uM after 40 hrs by microscopic method; format: functional, organism-based; settings: A/WSN/1933(H1N1); procedure, shortened: as §3
[9] = target: Neuraminidase (Influenza A virus (strain A/Wilson-Smith/1933 H1N1) (Influenza A virus(strain A/WS/1933 H1N1))) (UniProt P03470); experiment: Inhibition of Influenza A virus (A/WSN/33(H1N1)) NA up to 100 uM using 4-MUNANA as substrate after 30 mins by fluorescence spectrophotometric assay; settings: Influenza A virus (A/WSN/1933(H1N1))
Sequence of Neuraminidase (Influenza A virus (strain A/Wilson-Smith/1933 H1N1) (Influenza A virus(strain A/WS/1933 H1N1))) (P03470 whole entry): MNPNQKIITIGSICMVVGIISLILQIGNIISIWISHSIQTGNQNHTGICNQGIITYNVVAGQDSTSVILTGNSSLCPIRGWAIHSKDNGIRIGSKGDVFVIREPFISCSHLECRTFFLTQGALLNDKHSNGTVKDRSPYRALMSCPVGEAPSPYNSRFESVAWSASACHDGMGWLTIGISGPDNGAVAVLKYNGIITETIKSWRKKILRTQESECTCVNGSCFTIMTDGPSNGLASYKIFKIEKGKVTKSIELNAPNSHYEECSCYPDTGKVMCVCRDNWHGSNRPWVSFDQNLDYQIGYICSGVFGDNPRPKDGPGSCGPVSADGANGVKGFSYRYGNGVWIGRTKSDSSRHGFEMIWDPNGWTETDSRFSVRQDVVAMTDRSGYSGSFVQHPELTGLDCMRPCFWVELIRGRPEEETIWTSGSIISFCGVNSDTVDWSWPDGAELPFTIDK
Procedure, shortened: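 NA activity was measured with A/WSN/33 virus as the enzyme source, mixed with compound and 20 μM MUNANA in 32.5 mM MES (4 mM CaCl2, pH 6.5). Incubated 30 min at 37 °C, then stopped with 34 mM NaOH. Fluorescent product read at ex 360 nm / em 460 nm.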

| Structure (SMILES) | Activity (MDCK [1]) | Activity (MDCK [2]) | selectivity ratio [4] | pIC50 (Influenza A virus [5]) | CC50 at 40 h [6] [µM] | further results |
| --- | --- | --- | --- | --- | --- | --- |
| COC(=O)C1=C[C@H](NC(=O)[C@]23CCC(C)(C)C[C@H]2C2=CC[C@@H]4[C@@]5(C)CC[C@H](O)C(C)(C)[C@@H]5CC[C@@]4(C)[C@]2(C)CC3)[C@@H](NC(C)=O)[C@H]([C@H](O)[C@H](O)CO)O1 | Toxic | Non-Toxic | – | – | – | – |
| COC(=O)C1=C[C@H](n2cc(CNC(=O)[C@]34CCC(C)(C)C[C@H]3C3=CC[C@@H]5[C@@]6(C)CC[C@H](O)C(C)(C)[C@@H]6CC[C@@]5(C)[C@]3(C)CC4)nn2)[C@@H](NC(C)=O)[C@H]([C@H](OC(C)=O)[C@@H](COC(C)=O)OC(C)=O)O1 | Toxic | Non-Toxic | – | – | – | – |
| COC(=O)C1=C[C@H](NC(=O)[C@]23CCC(C)(C)C[C@H]2C2=CC[C@@H]4[C@@]5(C)CC[C@H](O)C(C)(C)[C@@H]5CC[C@@]4(C)[C@]2(C)CC3)[C@@H](NC(C)=O)[C@H]([C@H](OC(C)=O)[C@@H](COC(C)=O)OC(C)=O)O1 | – | Non-Toxic | 22.7 | 5.08 | 188 | inhibition [3]: Active; Activity (Erythrocyte): Non-Toxic; Activity (MDCK [7]): Non-Toxic; Activity (Influenza A virus [8]): Active; inhibition [9]: inactive |
| C=C(C)[C@@H]1CC[C@]2(C(=O)N[C@H]3C=C(C(=O)OC)O[C@@H]([C@H](O)[C@H](O)CO)[C@@H]3NC(C)=O)CC[C@]3(C)[C@H](CC[C@@H]4[C@@]5(C)CC[C@H](O)C(C)(C)[C@@H]5CC[C@]43C)[C@@H]12 | – | Non-Toxic | – | < 4.00 | – | – |
| COC(=O)C1=C[C@H](NC(=O)[C@]23CCC(C)(C)C[C@H]2C2=CC[C@@H]4[C@@]5(C)CC[C@H](O)C(C)(C)[C@@H]5CC[C@@]4(C)[C@]2(C)C[C@H]3O)[C@@H](NC(C)=O)[C@H]([C@H](OC(C)=O)[C@@H](COC(C)=O)OC(C)=O)O1 | – | Non-Toxic | > 32.3 | 4.81 | > 200 | – |
| COC(=O)C1=C[C@H](n2cc(CNC(=O)[C@]34CC[C@@H](C)[C@H](C)[C@H]3C3=CC[C@@H]5[C@@]6(C)CC[C@H](O)C(C)(C)[C@@H]6CC[C@@]5(C)[C@]3(C)CC4)nn2)[C@@H](NC(C)=O)[C@H]([C@H](OC(C)=O)[C@@H](COC(C)=O)OC(C)=O)O1 | Toxic | Non-Toxic | – | – | – | – |
| COc1cc(/C=C/C(=O)CC(=O)/C=C/c2ccc(O)c(OC)c2)ccc1O [CURCUMIN] | – | – | 7.2 | 5.17 | – | – |
| COC(=O)C1=C[C@H](n2cc(CNC(=O)[C@]34CCC(C)(C)C[C@H]3C3=CC[C@@H]5[C@@]6(C)CC[C@H](O)C(C)(C)[C@@H]6CC[C@@]5(C)[C@]3(C)C[C@H]4O)nn2)[C@@H](NC(C)=O)[C@H]([C@H](O)[C@H](O)CO)O1 | – | Non-Toxic | > 3.6 | 4.26 | > 200 | – |
| C=C(C)[C@@H]1CC[C@]2(C(=O)N[C@H]3C=C(C(=O)OC)O[C@@H]([C@H](OC(C)=O)[C@@H](COC(C)=O)OC(C)=O)[C@@H]3NC(C)=O)CC[C@]3(C)[C@H](CC[C@@H]4[C@@]5(C)CC[C@H](O)C(C)(C)[C@@H]5CC[C@]43C)[C@@H]12 | – | Non-Toxic | – | < 4.00 | – | – |
| COC(=O)C1=C[C@H](NC(=O)[C@]23CC[C@@H](C)[C@H](C)[C@H]2C2=CC[C@@H]4[C@@]5(C)CC[C@H](O)C(C)(C)[C@@H]5CC[C@@]4(C)[C@]2(C)CC3)[C@@H](NC(C)=O)[C@H]([C@H](O)[C@H](O)CO)O1 | Toxic | Non-Toxic | – | – | – | – |
| C=C(C)[C@@H]1CC[C@]2(C(=O)NCc3cn([C@H]4C=C(C(=O)OC)O[C@@H]([C@H](O)[C@H](O)CO)[C@@H]4NC(C)=O)nn3)CC[C@]3(C)[C@H](CC[C@@H]4[C@@]5(C)CC[C@H](O)C(C)(C)[C@@H]5CC[C@]43C)[C@@H]12 | – | Non-Toxic | – | < 4.00 | – | – |
| COC(=O)C1=C[C@H](NC(=O)[C@]23CC[C@@H](C)[C@H](C)[C@H]2C2=CC[C@@H]4[C@@]5(C)CC[C@H](O)C(C)(C)[C@@H]5CC[C@@]4(C)[C@]2(C)CC3)[C@H](NC(C)=O)[C@H]([C@H](OC(C)=O)[C@@H](COC(C)=O)OC(C)=O)O1 | Non-Toxic | Non-Toxic | 7.1 | 4.72 | 136 | – |
| COC(=O)C1=C[C@H](n2cc(CNC(=O)[C@]34CCC(C)(C)C[C@H]3C3=CC[C@@H]5[C@@]6(C)CC[C@H](O)C(C)(C)[C@@H]6CC[C@@]5(C)[C@]3(C)CC4)nn2)[C@@H](NC(C)=O)[C@H]([C@H](O)[C@H](O)CO)O1 | – | Non-Toxic | > 7.1 | 4.55 | > 200 | – |
| COC(=O)C1=C[C@@H](n2cc(CNC(=O)[C@]34CC[C@@H](C)[C@H](C)[C@H]3C3=CC[C@@H]5[C@@]6(C)CC[C@H](O)C(C)(C)[C@@H]6CC[C@@]5(C)[C@]3(C)CC4)nn2)[C@@H](NC(C)=O)[C@H]([C@H](O)[C@H](O)CO)O1 | Toxic | Non-Toxic | – | < 4.00 | – | – |
| COC(=O)C1=C[C@@H](n2cc(CNC(=O)[C@]34CCC(C)(C)C[C@H]3C3=CC[C@@H]5[C@@]6(C)CC[C@H](O)C(C)(C)[C@@H]6CC[C@@]5(C)[C@]3(C)CC4)nn2)[C@@H](NC(C)=O)[C@H]([C@H](O)[C@H](O)CO)O1 | – | Non-Toxic | – | < 4.00 | – | – |
| COC(=O)C1=C[C@H](n2cc(CNC(=O)[C@]34CC[C@@H](C)[C@H](C)[C@H]3C3=CC[C@@H]5[C@@]6(C)CC[C@H](O)C(C)(C)[C@@H]6CC[C@@]5(C)[C@]3(C)CC4)nn2)[C@@H](NC(C)=O)[C@H]([C@H](O)[C@H](O)CO)O1 | Toxic | Non-Toxic | – | < 4.00 | – | – |
| COC(=O)C1=C[C@H](n2cc(CNC(=O)[C@]34CCC(C)(C)C[C@H]3C3=CC[C@@H]5[C@@]6(C)CC[C@H](O)C(C)(C)[C@@H]6CC[C@@]5(C)[C@]3(C)C[C@H]4O)nn2)[C@@H](NC(C)=O)[C@H]([C@H](OC(C)=O)[C@@H](COC(C)=O)OC(C)=O)O1 | Toxic | Non-Toxic | – | < 4.00 | – | – |
| C=C(C)[C@@H]1CC[C@]2(C(=O)NCc3cn([C@H]4C=C(C(=O)OC)O[C@@H]([C@H](OC(C)=O)[C@@H](COC(C)=O)OC(C)=O)[C@@H]4NC(C)=O)nn3)CC[C@]3(C)[C@H](CC[C@@H]4[C@@]5(C)CC[C@H](O)C(C)(C)[C@@H]5CC[C@]43C)[C@@H]12 | Toxic | Non-Toxic | – | – | – | – |
| COC(=O)C1=C[C@H](NC(=O)[C@]23CCC(C)(C)C[C@H]2C2=CC[C@@H]4[C@@]5(C)CC[C@H](O)C(C)(C)[C@@H]5CC[C@@]4(C)[C@]2(C)C[C@H]3O)[C@@H](NC(C)=O)[C@H]([C@H](O)[C@H](O)CO)O1 | – | Non-Toxic | > 4.9 | 4.39 | > 200 | – |

Source: ChEMBL document CHEMBL4261546, “Synthesis of novel pentacyclic triterpene-Neu5Ac2en derivatives and investigation of their in vitro anti-influenza entry activity” (Medchemcomm, 2017)
